Legend:
Coagulation factor X = Coagulation factor X (Homo sapiens, UniProt P00742); test: Inhibition of factor 10 by amidolytic assay
How it was run: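 Done by a previously published literature method. IC50 values are the mean of at least three experiments, with variation among results under 10%.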

Coagulation factor IX = Coagulation factor IX (Homo sapiens, UniProt P00740); test: Inhibition of human recombinant factor 9a by amidolytic assay
Coagulation factor IX, sequence (P00740 47-191 limits assumed): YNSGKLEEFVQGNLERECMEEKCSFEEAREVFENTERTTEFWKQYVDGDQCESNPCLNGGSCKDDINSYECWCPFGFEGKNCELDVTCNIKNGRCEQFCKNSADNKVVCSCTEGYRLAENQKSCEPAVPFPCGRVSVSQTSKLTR
Coagulation factor IX, sequence (P00740 227-461 limits assumed): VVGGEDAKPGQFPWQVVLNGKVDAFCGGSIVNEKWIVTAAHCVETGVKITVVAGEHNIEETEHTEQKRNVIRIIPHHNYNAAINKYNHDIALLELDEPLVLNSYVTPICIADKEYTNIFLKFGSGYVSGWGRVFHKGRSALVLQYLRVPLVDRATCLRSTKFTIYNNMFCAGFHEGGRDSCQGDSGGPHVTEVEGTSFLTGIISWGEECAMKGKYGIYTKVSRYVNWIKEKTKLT

Coagulation factor X, sequence (P00742 41-179 limits assumed): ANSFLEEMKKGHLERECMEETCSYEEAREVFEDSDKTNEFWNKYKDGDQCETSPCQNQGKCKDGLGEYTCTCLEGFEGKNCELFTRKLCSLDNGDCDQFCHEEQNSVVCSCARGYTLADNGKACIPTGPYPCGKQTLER
Coagulation factor X, sequence (P00742 235-488 limits assumed): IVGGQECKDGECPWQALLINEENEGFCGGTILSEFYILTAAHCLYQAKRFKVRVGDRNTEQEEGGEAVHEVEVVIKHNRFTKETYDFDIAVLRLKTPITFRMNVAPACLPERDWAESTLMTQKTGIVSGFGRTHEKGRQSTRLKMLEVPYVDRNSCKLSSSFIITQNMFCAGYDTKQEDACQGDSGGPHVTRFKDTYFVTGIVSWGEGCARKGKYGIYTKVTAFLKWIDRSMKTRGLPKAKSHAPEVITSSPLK

| SMILES | Ki (Coagulation factor X) [µM] | Ki (Coagulation factor IX) [µM] |
| --- | --- | --- |
| N=C(N)c1cc2c(OCc3ccccc3)cccc2s1 | 6 | 1.5 |
| N=C(N)c1cc2ccc(OCc3ccccc3Cl)cc2s1 | – | 7.2 |
| N=C(N)c1cc2ccc(OCc3cccs3)cc2s1 | 1.15 | 0.35 |
| N=C(N)c1cc2ccc(OCc3ccc(F)c(F)c3)cc2s1 | 5.7 | 0.45 |
| Cc1ccc(COc2ccc3cc(C(=N)N)sc3c2)cc1 | 7.9 | 0.9 |
| COC(=O)c1ccc(COc2ccc3cc(C(=N)N)sc3c2)cc1 | – | 11.3 |
| N=C(N)c1cc2ccc(OCCc3ccccc3)cc2s1 | – | 21.6 |
| N=C(N)c1cc2ccc(OCc3cccnc3)cc2s1 | 3.35 | 1.05 |
| N=C(N)c1cc2ccc(OCc3ccc(Cl)cc3)cc2s1 | 2.9 | 0.45 |
| COc1ccc(-c2ccc3cc(C(=N)N)sc3c2)cc1OC | – | 24.2 |
| N=C(N)c1cc2c(-c3ccccc3)cccc2s1 | – | 1.6 |
| COC(=O)CC(Oc1ccc2cc(C(=N)N)sc2c1)c1ccc(Cl)cc1 (stereo unspecified) | 0.033 | 0.028 |
| N=C(N)c1cc2cc(-c3ccccc3)ccc2s1 | – | 8 |
| COc1ccccc1COc1ccc2cc(C(=N)N)sc2c1 | – | 26.9 |
| N=C(N)c1cc2c(I)cccc2s1 | 22 | 0.95 |
| CC(Oc1ccc2cc(C(=N)N)sc2c1)c1ccc(F)cc1 (stereo unspecified) | – | 11.3 |
| N=C(N)c1cc2c(OCc3nc4ccccc4s3)cccc2s1 | 2.6 | 0.8 |
| CCOC(=O)COc1cccc2sc(C(=N)N)cc12 | – | 11.9 |
| CCOC(=O)COc1ccc2cc(C(=N)N)sc2c1 | 0.6 | 3.8 |
| COc1ccc(-c2ccc3sc(C(=N)N)cc3c2)cc1OC | 11.9 | 5.9 |

From ChEMBL document CHEMBL1156933, “Studies of benzothiophene template as potent factor IXa (FIXa) inhibitors in thrombosis” (J Med Chem, 2010)
